{
  "source": "ChEMBL document CHEMBL4152262",
  "about": "“Design, synthesis and evaluation of novel multi-target-directed ligands for treatment of Alzheimer's disease based on coumarin and lipoic acid scaffolds” (Eur J Med Chem, 2018)",
  "key": {"[1]": {"assay": "Metal chelating activity assessed as compound-Ca2+ complex formation at 20 uM after 30 mins by UV-visible spectrophotometric analysis", "how_it_was_run": "(§1)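 Compound (final 20 µM in methanol) mixed with metal salt (CuCl2, FeSO4, ZnCl2, AlCl3, MgCl2 or CaCl2, final 20 µM in methanol). After 30 min at room temperature, UV spectra recorded from 200 to 500 nm in 1-cm quartz cells on a dual-beam spectrophotometer.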"}, "[2]": {"assay": "Inhibition of soybean 15-LOX assessed as reduction in conversion of linoleic acid to 13-hydroperoxylinoleic acid by spectrophotometric method", "set-up": "species or system Glycine max", "how_it_was_run": "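Soybean lipoxygenase type 1-B (final 167 U/mL) with compound (DMSO stock diluted in 0.1 M phosphate buffer pH 8) and linoleic acid (134 mM in ethanol) at room temperature. Formation of 13-hydroperoxylinoleic acid followed spectrophotometrically at 234 nm.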"}, "[3]": {"system": "PC-12", "assay": "Neuroprotection against H2O2-induced cell death in rat PC12 cells assessed as cell viability at 0.1 uM preincubated for 3 hrs followed by H2O2 stimulation measured after 2 hrs by MTT assay (reference value: 25.2 to 41.8%)", "type": "functional", "details": "read-out: Activity"}, "[4]": {"system": "PC-12", "assay": "Cytotoxicity against rat PC12 cells assessed as effect on cell viability at 1 to 50 uM by MTT assay", "type": "cell-based", "details": "pc-12, 50 µM"}, "[5]": {"system": "PC-12", "assay": "Inhibition of H2O2-induced ROS generation in rat PC12 cells assessed as intracellular ROS level at 10 uM preincubated for 6 hrs followed by H2O2 addition measured after 18 hrs by DCFH-DA staining based fluorimetric method relative to control", "type": "functional", "set-up": "scale not given: the % may be the effect or the level left", "how_it_was_run": "(§2)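 PC12 cells at 1×10^4/well in RPMI with 10% FBS and penicillin/streptomycin, 24 h at 37 °C, 5% CO2. Test samples (1, 5, 10, 50 µM; ≤0.5% DMSO) for 6 h, PBS wash, then H2O2 150 µM for 18 h. Loaded with 10 µM DCFH-DA for 30 min at 37 °C in the dark, washed twice. DCF fluorescence read at ex 485/em 528 nm as % of untreated control. Three independent experiments, mean ± SEM.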"}, "[6]": {"assay": "Metal chelating activity assessed as compound-Zn2+ complex formation at 20 uM after 30 mins by UV-visible spectrophotometric analysis", "how_it_was_run": "as §1"}, "[7]": {"biological_target": "Amyloid-beta precursor protein (Homo sapiens) (UniProt P05067)", "sequence (P05067 whole entry)": "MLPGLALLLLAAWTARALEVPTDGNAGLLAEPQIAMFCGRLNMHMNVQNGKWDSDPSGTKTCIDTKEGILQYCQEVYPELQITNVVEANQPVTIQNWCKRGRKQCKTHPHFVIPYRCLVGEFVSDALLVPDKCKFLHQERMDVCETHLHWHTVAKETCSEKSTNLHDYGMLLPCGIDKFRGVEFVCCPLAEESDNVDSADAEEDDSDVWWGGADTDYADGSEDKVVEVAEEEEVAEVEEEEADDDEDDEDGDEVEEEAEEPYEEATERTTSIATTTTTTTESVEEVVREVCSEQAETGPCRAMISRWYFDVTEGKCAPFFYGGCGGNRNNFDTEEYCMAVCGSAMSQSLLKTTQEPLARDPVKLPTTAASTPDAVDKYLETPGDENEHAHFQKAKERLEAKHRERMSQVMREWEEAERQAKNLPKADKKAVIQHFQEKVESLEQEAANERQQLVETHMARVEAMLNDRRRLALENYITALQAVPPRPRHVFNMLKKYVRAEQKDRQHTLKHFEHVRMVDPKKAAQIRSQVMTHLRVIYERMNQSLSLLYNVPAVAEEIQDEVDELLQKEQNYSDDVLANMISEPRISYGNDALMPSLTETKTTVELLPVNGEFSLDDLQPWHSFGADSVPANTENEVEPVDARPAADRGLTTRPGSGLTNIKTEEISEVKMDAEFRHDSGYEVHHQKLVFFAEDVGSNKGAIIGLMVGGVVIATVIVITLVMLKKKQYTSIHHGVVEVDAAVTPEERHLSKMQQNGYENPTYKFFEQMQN", "assay": "Potency index, ratio of compound effect to rifampicin effect for inhibition of amyloid beta (1 to 42) (unknown origin) self-induced aggregation at 100 uM"}, "[8]": {"biological_target": "Cholinesterase (Equus caballus, UniProt P81908)", "sequence (P81908 whole entry)": "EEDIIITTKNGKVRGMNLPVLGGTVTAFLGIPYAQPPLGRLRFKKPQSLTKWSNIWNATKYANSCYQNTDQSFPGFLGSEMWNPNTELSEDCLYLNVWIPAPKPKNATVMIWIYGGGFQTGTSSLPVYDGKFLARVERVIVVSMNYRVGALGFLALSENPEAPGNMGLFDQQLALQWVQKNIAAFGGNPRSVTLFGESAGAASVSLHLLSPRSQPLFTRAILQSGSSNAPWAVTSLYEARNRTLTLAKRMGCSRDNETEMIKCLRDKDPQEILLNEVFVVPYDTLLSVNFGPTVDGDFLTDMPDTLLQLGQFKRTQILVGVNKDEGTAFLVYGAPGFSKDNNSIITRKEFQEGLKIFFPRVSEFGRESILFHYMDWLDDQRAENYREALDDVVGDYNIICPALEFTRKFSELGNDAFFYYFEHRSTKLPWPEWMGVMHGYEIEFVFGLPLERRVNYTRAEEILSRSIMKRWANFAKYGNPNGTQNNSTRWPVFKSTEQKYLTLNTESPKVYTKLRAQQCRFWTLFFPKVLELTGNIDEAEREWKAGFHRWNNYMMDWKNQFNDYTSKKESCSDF", "assay": "Inhibition of equine serum BuChE using butyrylthiocholine iodide as substrate pretreated for 5 mins followed by substrate addition by Ellman's method", "how_it_was_run": "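Ellman assay with horse serum BuChE (5 IU/mL) in 0.1 M phosphate buffer pH 8.0 with DTNB. Compound was preincubated with enzyme 5 min, then butyrylthiocholine iodide was added. Absorbance read at 412 nm. IC50 from a log concentration vs % inhibition curve; triplicate runs.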"}, "[9]": {"biological_target": "Acetylcholinesterase (Electrophorus electricus, UniProt O42275)", "sequence (O42275 whole entry)": "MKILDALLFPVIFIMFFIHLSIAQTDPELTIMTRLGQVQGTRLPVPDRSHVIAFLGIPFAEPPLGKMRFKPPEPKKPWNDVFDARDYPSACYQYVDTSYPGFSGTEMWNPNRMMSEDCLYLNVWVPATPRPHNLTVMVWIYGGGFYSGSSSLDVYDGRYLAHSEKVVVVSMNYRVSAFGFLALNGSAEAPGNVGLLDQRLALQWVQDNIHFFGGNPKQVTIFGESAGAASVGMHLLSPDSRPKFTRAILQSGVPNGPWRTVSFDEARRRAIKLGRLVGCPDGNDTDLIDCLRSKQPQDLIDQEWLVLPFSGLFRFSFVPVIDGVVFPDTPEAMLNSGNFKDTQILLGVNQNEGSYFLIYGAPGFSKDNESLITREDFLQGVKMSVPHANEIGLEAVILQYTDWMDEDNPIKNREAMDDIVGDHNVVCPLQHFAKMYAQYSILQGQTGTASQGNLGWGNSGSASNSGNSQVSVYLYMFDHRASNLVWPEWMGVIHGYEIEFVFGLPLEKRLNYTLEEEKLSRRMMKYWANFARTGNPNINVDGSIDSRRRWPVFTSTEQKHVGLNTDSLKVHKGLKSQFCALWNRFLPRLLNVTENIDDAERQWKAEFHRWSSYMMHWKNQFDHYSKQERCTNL", "assay": "Non-competitive inhibition of electric eel AChE using varying levels of acetylthiocholine iodide as substrate pretreated for 5 mins followed by substrate addition by Lineweaver-Burk plot analysis"}, "[10]": {"assay": "Metal chelating activity assessed as compound-Fe2+ complex formation at 20 uM after 30 mins by UV-visible spectrophotometric analysis", "how_it_was_run": "as §1"}, "[11]": {"system": "PC-12", "assay": "Inhibition of H2O2-induced ROS generation in rat PC12 cells assessed as intracellular ROS level at 1 uM preincubated for 6 hrs followed by H2O2 addition measured after 18 hrs by DCFH-DA staining based fluorimetric method relative to control", "type": "functional", "set-up": "scale not given: the % may be the effect or the level left", "how_it_was_run": "as §2"}, "[12]": {"assay": "Metal chelating activity assessed as compound-Cu2+ complex formation at 20 uM after 30 mins by UV-visible spectrophotometric analysis", "how_it_was_run": "as §1"}, "[13]": {"system": "PC-12", "assay": "Neuroprotection against H2O2-induced cell death in rat PC12 cells assessed as cell viability at 20 uM preincubated for 3 hrs followed by H2O2 stimulation measured after 2 hrs by MTT assay (reference value: 25.2 to 41.8%)", "type": "functional", "details": "read-out: Activity"}, "[14]": {"assay": "Metal chelating activity assessed as mole fraction of compound required to show 2:1 stoichiometry for compound-Cu2+ complex at 40 uM after 30 mins by UV titration method", "how_it_was_run": "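Molar ratio method: 2.5 mL of 40 µM ligand in methanol titrated with CuCl2 (1000 µM in methanol) in 0.01 mL steps. Absorbance at 365 nm plotted against mole fraction; stoichiometry read from where the two straight lines cross.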"}, "[15]": {"biological_target": "Amyloid-beta precursor protein (Homo sapiens) (UniProt P05067)", "assay": "Inhibition of amyloid beta (1 to 42) (unknown origin) self-induced aggregation at 100 uM incubated for 48 hrs by thioflavin-T fluorescence assay relative to control"}, "[16]": {"system": "SH-SY5Y", "assay": "Neuroprotection against H2O2-induced cell death in human SH-SY5Y cells assessed as cell viability at 10 uM preincubated for 3 hrs followed by H2O2 addition measured after 24 hrs by MTT assay relative to control", "type": "functional", "details": "read-out: Activity", "how_it_was_run": "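SH-SY5Y cells grown in DMEM with 10% FBS, 1% L-glutamine and antibiotics, 5×10^3/well. Compound (10 or 50 µM) for 3 h before 250 µM H2O2, then 24 h incubation. MTT read at 570 nm after DMSO solubilization. Viability as blank-corrected % of untreated control; three independent experiments, mean ± SEM.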"}, "[17]": {"system": "PC-12", "assay": "Neuroprotection against H2O2-induced cell death in rat PC12 cells assessed as cell viability at 50 uM preincubated for 3 hrs followed by H2O2 stimulation measured after 2 hrs by MTT assay (reference value: 25.2 to 41.8%)", "type": "functional", "details": "read-out: Activity"}, "[18]": {"biological_target": "Acetylcholinesterase (Electrophorus electricus) (UniProt O42275)", "sequence (O42275 24-633 limits assumed)": "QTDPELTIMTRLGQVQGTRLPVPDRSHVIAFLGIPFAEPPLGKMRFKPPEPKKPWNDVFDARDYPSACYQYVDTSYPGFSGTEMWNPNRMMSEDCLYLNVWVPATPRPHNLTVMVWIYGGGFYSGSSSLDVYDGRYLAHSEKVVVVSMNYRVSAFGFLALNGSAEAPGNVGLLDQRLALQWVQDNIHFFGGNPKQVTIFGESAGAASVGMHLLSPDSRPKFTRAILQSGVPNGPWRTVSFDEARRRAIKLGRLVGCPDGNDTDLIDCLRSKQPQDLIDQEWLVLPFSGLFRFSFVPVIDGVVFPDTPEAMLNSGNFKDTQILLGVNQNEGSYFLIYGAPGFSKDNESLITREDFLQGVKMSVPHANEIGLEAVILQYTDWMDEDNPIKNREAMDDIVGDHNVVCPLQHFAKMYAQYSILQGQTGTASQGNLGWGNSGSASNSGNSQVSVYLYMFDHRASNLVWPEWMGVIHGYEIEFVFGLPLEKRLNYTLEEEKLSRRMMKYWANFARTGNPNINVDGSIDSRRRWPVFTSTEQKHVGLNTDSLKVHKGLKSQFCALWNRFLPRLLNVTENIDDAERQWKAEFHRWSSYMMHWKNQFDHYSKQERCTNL", "assay": "Mixed-type inhibition of electric eel AChE using varying levels of acetylthiocholine iodide as substrate pretreated for 5 mins followed by substrate addition by Lineweaver-Burk plot analysis", "how_it_was_run": "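Electric eel AChE (5 IU/mL) by Ellman method in 0.1 M phosphate buffer pH 8.0 with DTNB. Inhibitor was preincubated 5 min, then acetylthiocholine iodide was added at different concentrations. Absorbance followed at 412 nm. Inhibition type from reciprocal Lineweaver-Burk plots; Ki from a secondary replot of slope vs inhibitor concentration.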"}, "[19]": {"system": "PC-12", "assay": "Inhibition of H2O2-induced ROS generation in rat PC12 cells assessed as intracellular ROS level at 5 uM preincubated for 6 hrs followed by H2O2 addition measured after 18 hrs by DCFH-DA staining based fluorimetric method relative to control", "type": "functional", "set-up": "scale not given: the % may be the effect or the level left", "how_it_was_run": "as §2"}, "[20]": {"assay": "Metal chelating activity assessed as compound-Mg2+ complex formation at 20 uM after 30 mins by UV-visible spectrophotometric analysis", "how_it_was_run": "as §1"}, "[21]": {"system": "PC-12", "assay": "Inhibition of H2O2-induced ROS generation in rat PC12 cells preincubated for 6 hrs followed by H2O2 addition measured after 18 hrs by DCFH-DA staining based fluorimetric method", "type": "functional, cell-based", "how_it_was_run": "as §2"}, "[22]": {"system": "PC-12", "assay": "Inhibition of H2O2-induced ROS generation in rat PC12 cells assessed as intracellular ROS level at 50 uM preincubated for 6 hrs followed by H2O2 addition measured after 18 hrs by DCFH-DA staining based fluorimetric method relative to control", "type": "functional", "set-up": "scale not given: the % may be the effect or the level left", "how_it_was_run": "as §2"}, "[23]": {"biological_target": "Amyloid-beta precursor protein (Homo sapiens) (UniProt P05067)", "assay": "Potency index, ratio of compound effect to donepezil effect for inhibition of amyloid beta (1 to 42) (unknown origin) self-induced aggregation at 100 uM"}},
  "note": "Active and inactive are the calls of the source. No cut-off for these calls is given here.",
  "data": [
    {"smiles": "COc1ccc(-c2cc3ccc(OCCCn4cc(CNC(=O)CCCCC5CCSS5)nn4)cc3oc2=O)cc1OC", "note": "(stereo not drawn)", "values": [
      {"measurement": "Activity", "setting": "[1]", "result": "inactive"},
      {"measurement": "IC50", "setting": "[2]", "result": "> 100", "unit": "µM"},
      {"measurement": "viability at 0.1 µM", "setting": "[3]", "result": 36.4, "unit": "%"},
      {"measurement": "Activity", "setting": "[4]", "result": "Non-Toxic"},
      {"measurement": "Activity", "setting": "[5]", "result": 43.04, "unit": "%"},
      {"measurement": "Activity", "setting": "[6]", "result": "inactive"},
      {"measurement": "Ratio", "setting": "[7]", "result": 2},
      {"measurement": "IC50", "setting": "[8]", "result": 49.4, "unit": "µM"},
      {"measurement": "Ki", "setting": "[9]", "result": 6.91, "unit": "µM"},
      {"measurement": "Activity", "setting": "[10]", "result": "Active"},
      {"measurement": "Activity", "setting": "[11]", "result": 88.84, "unit": "%"},
      {"measurement": "Activity", "setting": "[12]", "result": "Active"},
      {"measurement": "viability at 20 µM", "setting": "[13]", "result": 45.6, "unit": "%"},
      {"measurement": "Activity", "setting": "[14]", "result": 0.5, "unit": "molar ratio"},
      {"measurement": "inhibition", "setting": "[15]", "result": 51.2, "unit": "%"},
      {"measurement": "viability at 10 µM", "setting": "[16]", "result": 64, "unit": "%"},
      {"measurement": "viability at 50 µM", "setting": "[17]", "result": 49.5, "unit": "%"},
      {"measurement": "inhibition", "setting": "[18]", "result": "Active"},
      {"measurement": "Activity", "setting": "[19]", "result": 79.32, "unit": "%"},
      {"measurement": "Activity", "setting": "[20]", "result": "inactive"},
      {"measurement": "inhibition", "setting": "[21]", "result": "Dose-dependent effect"},
      {"measurement": "Activity", "setting": "[22]", "result": 91.6, "unit": "%"},
      {"measurement": "Ratio", "setting": "[23]", "result": 2}
    ]}
  ]
}
